# Screening data from PubChem BioAssay.
# Shown are actives, neighbours in structure and some others; about 4.9% of the full set was active somewhere.
# Lipid droplet = inhibitors of hepatocyte lipid droplet formation, primary screen, imaging, high-throughput imaging, BODIPY stain | AML12 mouse hepatocytes, oleate lipid droplets | inhibition, % at 6.5 µM | 0.4% of 240,000 active;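 active = lipid droplet intensity inhibited by at least 50%, with more than 500 cells counted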
#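 Assay system: AML12 mouse liver cells | Compound dosing: One dose, 6.5 µM compound | Read-out basis: Droplet intensity reduction, % inhibition | Measured by: Fluorescence imaging, 20x objective, two fields per well | Schedule: Overnight treatment with compound plus oleate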
# CHT allo act = CHT positive allosteric modulators, primary screen, cell-based, membrane potential dye, choline EC20; High affinity choline transporter 1 (Homo sapiens), Q9GZV3; B-score at 10 µM; 0.49% of 310,000 active; CHT-expressing cells; active compounds read high; LV-AA mutant CHT in HEK293 cells;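 active = initial fluorescence not abnormally high and integrated response B-score, plate-corrected, over 3 SD above library mean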
# Target sequence (Q9GZV3 whole entry, looked up): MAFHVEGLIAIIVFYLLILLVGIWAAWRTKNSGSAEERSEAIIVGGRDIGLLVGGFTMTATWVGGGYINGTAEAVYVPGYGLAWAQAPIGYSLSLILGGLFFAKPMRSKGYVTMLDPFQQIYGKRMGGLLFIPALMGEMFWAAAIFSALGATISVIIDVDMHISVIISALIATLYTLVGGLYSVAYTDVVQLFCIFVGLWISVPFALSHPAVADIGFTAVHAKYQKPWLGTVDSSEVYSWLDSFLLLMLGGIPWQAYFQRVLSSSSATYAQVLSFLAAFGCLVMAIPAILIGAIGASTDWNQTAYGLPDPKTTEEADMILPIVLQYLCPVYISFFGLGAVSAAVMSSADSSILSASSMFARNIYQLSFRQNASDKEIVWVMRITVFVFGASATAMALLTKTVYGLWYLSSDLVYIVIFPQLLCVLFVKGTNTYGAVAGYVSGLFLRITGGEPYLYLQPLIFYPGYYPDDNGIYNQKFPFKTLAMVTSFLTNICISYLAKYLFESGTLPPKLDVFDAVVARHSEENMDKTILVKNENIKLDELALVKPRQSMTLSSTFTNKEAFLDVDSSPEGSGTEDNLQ
# HSF1 activator = HSF-1 activators, primary screen, NIH3T3-HGL cells, MG132 stress, luminescence, single point; NIH3T3-HGL HSF-1 luciferase reporter, 8 h; 100% = twice DMSO control signal; activation, % at 9 µM; 1.7% of 300,000 active; AID 504408, 2011;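 active = mean replicate activation of at least 50% with a set share of replicates each reaching 50%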;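 note: 0% = median of the neutral control wells and 100% = twice that signal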
# PHOSPHO1 block = PubChem AID 1565; Phosphoethanolamine/phosphocholine phosphatase (Homo sapiens), Q8TCT1; recombinant PHOSPHO1, absorbance phosphatase assay; inhibition, % at 13.3 µM; 1.1% of 290,000 active; in the data active = inhibition above about 60%
# CHT block = inhibitors of human choline transporter CHT; High affinity choline transporter 1 (Homo sapiens), Q9GZV3; CHT-expressing cells, membrane potential dye, choline response; active compounds read low; B-score at 10 µM; 0.86% of 310,000 active; AID 488975, 2010;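 active = B-score over 3 SD under the library average, and starting fluorescence ratio not unusually high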;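 note: choline stimulus applied at its EC90 after an EC20 pre-addition; B-score computed on integrated fluorescence ratio after choline addition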
# HSF1 inhib = HSF1 inhibitors in luciferase reporter cells, primary screen, cell-based, NIH3T3, luminescence; activity change, negative = inhibition, % at 7.5 µM (by protocol); 0.77% of 300,000 active; NIH3T3-HGL HSE-luciferase, MG132-induced, luminescence 8 h; active compounds read low;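 active = more than half of replicate wells show activity change below -50%, luminescence cut by over half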;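 note: luciferase reports HSF-1 transcriptional activity via heat shock element; 0% = median of DMSO wells and -100% = zero luminescence signal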
# CHT inh conf = CHT inhibitors, confirmation, cell-based, membrane potential dye, duplicate; shares compounds with CHT block; CHT-expressing cells, choline membrane potential dye; LV-to-AA substituted CHT, HEK293 cells; CHT activity remaining % of control (active compounds read low), % at 10 µM; 70% of 2,400 active;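 active = choline transporter activity left, mean of duplicates at 10 µM, below buffer-only control mean minus 3 SD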;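 note: depolarization triggered by choline at its EC90 following an EC20 pre-addition; 0% = hemicholinium-3 full block and 100% = buffer-only control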
# HEK293 CHT ctr = membrane potential effects in parental HEK293, counter-screen for CHT inhibitor project, cell-based, membrane potential dye; shares compounds with CHT block; choline response; active = decrease or increase beyond buffer ±3SD; membrane potential ratio readout (active if shifted either direction beyond buffer ±3SD; no single direction) at 10 µM; 4% of 2,400 active; AID 493222, 2011;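 note: parental cells lack the transporter so any hit is non-specific; ratio is peak minus trough fluorescence over baseline after EC90 choline challenge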
# Active calls of the source: *; i = inactive; . = no result shown.
SMILES,Lipid droplet,CHT allo act,HSF1 activator,PHOSPHO1 block,CHT block,HSF1 inhib,CHT inh conf,HEK293 CHT ctr
O=C(NC1CCCCC1)C(c1ccc2ncccc2c1)N(Cc1ccc2c(c1)OCO2)C(=O)c1cccs1 (configuration not stated),.,i,-5,32,-10*,3,25%*,i
Cc1ccc[n+](CC(=O)c2ccc(Cl)cc2)c1,-10,i,5,8,-11*,-5,5.6%*,i
Cc1cccc(C(=O)N2CC(=O)Nc3ccc(F)cc3C2c2ccc(F)cc2)c1 (configuration not stated),0,i,0,34,i,-4,.,.
Cc1cccc(C)c1NC1=NC(=S)N(c2ccc(C(=O)O)cc2)C12CCCCC2,-6,i,-3,5,i,1,.,.
CC(NC(=O)Cc1ccc(S(=O)(=O)N2CCOCC2)s1)c1ccc(Cl)c(Cl)c1 (configuration not stated),.,i,16,.,-7.1*,11,57%*,i
Cc1cc(C(=O)NCc2nc(-c3ccccc3)no2)ccc1[N+](=O)[O-],15,i,6,32,i,0,.,.
CCc1ccc(-n2c(C)cc(/C=N/NC(=O)OC)c2C)cc1,-7,i,0,-10,-8.6*,-3,62%*,i
Nc1cc(S(=O)(=O)N2CCCCC2)ccc1Oc1ccc(Cl)cc1,-10,i,-4,16,-9.4*,-6,i,i
CCn1cc(CN2CCC(n3nccc3NC(=O)Cc3ccccc3)CC2)c(C)n1,-14,i,16,33,i,-4,.,.
O=C(NCc1ccco1)c1cccc(Br)c1,8,i,8,8,i,4,.,.
CCN1CCN(c2ncnc3scc(-c4ccc(OC)cc4)c23)CC1,-2,i,-12,15,-5.3*,-12,51%*,i
Cc1ccc(C(=O)NCCCN2CCOCC2)cc1N1CCCC1=O,.,i,17,-1,i,0,.,.
CCN1CCN(c2nc(Nc3ccc(OC)cc3)nc(N)c2[N+](=O)[O-])CC1,21,i,3,21,i,-3,.,.
CCc1ccc(N(CC(=O)NCc2ccc(F)cc2)C(=O)c2csnn2)cc1,-9,i,1,41,i,11,.,.
CN(Cc1ccccc1)C(=O)COC(=O)c1cc(NS(=O)(=O)c2cccs2)ccc1O,-14,i,13,-8,-5.8*,-3,i,i
COc1ccccc1/C=N/NC(=O)CC(=O)Nc1ccc(Cl)c(Cl)c1,.,i,-2,30,i,7,.,.
COc1ccc(C(=O)c2c3ccc(C(F)(F)F)cc3[n+]([O-])n2CCCN)cc1,.,i,-25,.,-6.3*,-4,22%*,i
Cc1cccc(-n2cc(CN3CCN(Cc4nccn4C)CC3)c(-c3cccc(F)c3)n2)c1,1,i,65*,61*,-9.7*,28,20%*,i
CCCCCCn1c(Br)nc2c1c(=O)n(C)c(=O)n2C,-19,i,4,23,i,8,.,.
COc1ccccc1C(=O)Nc1ccnn1C1CCN(C(=O)c2cnsn2)CC1,.,i,26,-22,i,-5,.,.
Cc1ccc(S(=O)(=O)N2CCC(=O)N(C(COCc3ccc(Cl)cc3Cl)Cc3ccccc3)CC2)cc1 (configuration not stated),-6,i,13,-6,i,3,.,.
Cc1cc2[nH]c3ccccc3c2c(C)n1,-51,i,44,0,-7.3*,5,34%*,i
CCC(Sc1nnc(-c2ccc(C)c(Cl)c2)n1CC)C(=O)Nc1nccs1 (configuration not stated),.,i,.,62*,-5.9*,.,50%*,i
CCOC(=O)c1c(NC(=O)CSc2nnc(-c3ccccc3)n2CC)sc(C(C)=O)c1C,.,i,15,37,-5.3*,-3,i,i
CC(=O)C1=C(O)C(=O)N(c2ccc(C(=O)O)cc2)C1c1ccccc1 (configuration not stated),5,i,-3,9,i,0,.,.
SMILES,Lipid droplet,CHT allo act,HSF1 activator,PHOSPHO1 block,CHT block,HSF1 inhib,CHT inh conf,HEK293 CHT ctr
CCn1c(SCC(=O)Nc2ccc(OC)c(OC)c2)nc2c(c1=O)SCC2,-7,i,-2,18,i,3,.,.
CCN1CCN(Cc2ccc(NC(=O)c3cc(NC(=O)C(=O)c4c[nH]c5ccccc45)cc(OC)c3)cc2C(F)(F)F)CC1,-13,i,-1,9,i,3,.,.
CCOC(=O)c1c(C(C)(C)C)oc2ccc(O)cc12,.,i,.,20,i,.,.,.
Fc1cccc(Cc2noc(CN3CCOCC3)n2)c1,3,i,-10,22,i,3,.,.
CCCn1c(SCc2cc(=O)oc3ccc4ccccc4c23)n[nH]c1=O,.,i,33,92*,-5.4*,7,i,i
O=C(O)c1nccnc1C(=O)Nc1ccc(Cl)cn1,-2,i,-3,37,i,-9,.,.
COc1ccc(-n2c(C)cc(C(=O)CSc3nnc(-c4ccoc4C)n3C)c2C)cc1,.,i,18,28,-5.1*,-1,66%*,i
CCn1c(=O)n(CC)c2cc(S(=O)(=O)N3CCc4ccccc43)ccc21,-4,i,16,14,-5.9*,1,44%*,i
O=C(C1CCN(CCCc2ccccc2)CC1)N(CCc1ccccc1)Cc1ccccc1,-52,i,1,-8,-8.2*,2,23%*,3.5*
Brc1ccc(-c2nc(-c3ccncc3)no2)cc1,14,i,12,20,i,11,.,.
Cc1cccc(N2CCN(C(=O)c3ccc(NS(=O)(=O)c4ccc5[nH]c(=O)[nH]c5c4)cc3)CC2)c1C,10,i,-5,24,-5.1*,-7,i,i
O=C(Nc1nncs1)c1ccc(N2C(=O)C3C4C=CC(C4)C3C2=O)cc1 (configuration not stated),22,i,8,35,i,-7,.,.
CCSc1nnc(NC(=O)C(C(F)(F)F)C(F)(F)F)s1,.,i,-5,38,i,-5,.,.
CCOc1ccc(CNS(=O)(=O)c2ccc3c(c2)CC(=O)N3C)cc1,-36,i,13,38,i,-1,.,.
